Data reported in ChEMBL document CHEMBL2169757, “Discovery, synthesis, and biological evaluation of a novel group of selective inhibitors of filoviral entry” (J Med Chem, 2011).
Activity calls are given as the source filed them. The calls are words filed in the database; no cut-off is given here.

Tests used:
Format in all cases: cell-based
293T [1] = test: Inhibition of compound-pretreated Ebolavirus GP pseudotyped in HIV virions infected in human 293T cells assessed as viral-cell entry at 60 uM after 48 hrs by luciferase gene assay relative to DMSO-treated control; parameters: scale not given: the % may be the effect or the level left; conditions: Zaire ebolavirus
Procedure, shortened: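 Ebola GP-pseudotyped HIV luciferase virions were mixed with compound (60 μM final) before infecting 293T cells. Medium was changed after overnight incubation, and luciferase was read from lysates at 48 h. Result is % infectivity relative to DMSO vehicle (0.1~0.2% final).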

HeLa [2] = test: Inhibition of compound-pretreated VSV GP pseudotyped in HIV virions infected in human HeLa cells assessed as inhibition of viral-cell entry after 48 hrs by luciferase gene assay relative to DMSO-treated control; conditions: Vesicular stomatitis virus
A549 = test: Inhibition of compound-pretreated Marburg GP pseudotyped in HIV virions infected in human A549 cells assessed as inhibition of viral-cell entry at 60 uM after 48 hrs by luciferase gene assay relative to DMSO-treated control; conditions: Marburgvirus
Procedure, shortened: (§1)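 HIV luciferase virions pseudotyped with Marburg GP (Lake Victoria) were preincubated with compound (60 μM final), then added to 293T, HeLa or A549 cells. Medium was replaced after overnight incubation, and lysates were read for luciferase at 48 h. Values are % of DMSO control, mean ± standard error of three independent experiments.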

[3] = (§2) Inhibition of compound-pretreated Ebolavirus GP pseudotyped in HIV virions infected in human 293T cells assessed as inhibition of viral-cell entry after 48 hrs by luciferase gene assay relative to DMSO-treated control; conditions: Zaire ebolavirus, HEK-293T
Procedure, shortened: (§3)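 Pseudotypes were briefly preincubated with compound at room temperature, then added to 293T or HeLa cells seeded the day before. Medium was replaced after overnight incubation, and cells were lysed at 48 h for firefly luciferase reading. Single point was 30 μM; curves spanned 3.75–120 or 3.75–60 μM. Infectivity was taken as % of DMSO control, from 3–5 independent experiments.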

293T [4] = test: as §2; conditions: Zaire ebolavirus; procedure, shortened: as §3
HeLa [5] = test: Inhibition of compound-pretreated Marburg GP pseudotyped in HIV virions infected in human HeLa cells assessed as inhibition of viral-cell entry at 60 uM after 48 hrs by luciferase gene assay relative to DMSO-treated control; conditions: Marburgvirus; procedure, shortened: as §1
293T [6] = test: Inhibition of compound-pretreated Marburg GP pseudotyped in HIV virions infected in human 293T cells assessed as inhibition of viral-cell entry at 60 uM after 48 hrs by luciferase gene assay relative to DMSO-treated control; conditions: Marburgvirus; procedure, shortened: as §1
293T [7] = test: Inhibition of compound-pretreated VSV GP pseudotyped in HIV virions infected in human 293T cells assessed as inhibition of viral-cell entry after 48 hrs by luciferase gene assay relative to DMSO-treated control; conditions: Vesicular stomatitis virus
[8] = (§4) Inhibition of compound-pretreated Ebolavirus GP pseudotyped in HIV virions infected in human HeLa cells assessed as inhibition of viral-cell entry after 48 hrs by luciferase gene assay relative to DMSO-treated control; conditions: Zaire ebolavirus; procedure, shortened: as §3
HeLa [9] = test: as §4; conditions: Zaire ebolavirus; procedure, shortened: as §3
HEK-293T [10] = test: Cytotoxicity against human 293T cells infected with Ebolavirus GP pseudotyped in HIV virions assessed as cell death at 60 uM
Procedure, shortened: (§5)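 Compounds at 60 μM final were mixed with Ebola GP-pseudotyped HIV luciferase virions and added to 293T cells. Cell morphology and growth were checked by light microscopy at 24 and 48 h post-infection. Vehicle was DMSO at 0.1~0.2% final.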

HEK-293T [11] = test: Cytotoxicity against human 293T cells infected with Ebolavirus GP pseudotyped in HIV virions assessed as effect on cell growth at 60 uM; procedure, shortened: as §5
HEK-293T [12] = test: Cytotoxicity against human 293T cells infected with Ebolavirus GP pseudotyped in HIV virions assessed as effect on cell morphology at 60 uM; procedure, shortened: as §5
293T [13] = test: Inhibition of compound-pretreated VSV GP pseudotyped in HIV virions infected in human 293T cells assessed as inhibition of viral-cell entry at 120 uM after 48 hrs by luciferase gene assay relative to DMSO-treated control; conditions: Vesicular stomatitis virus
HeLa [14] = test: Inhibition of compound-pretreated VSV GP pseudotyped in HIV virions infected in human HeLa cells assessed as inhibition of viral-cell entry at 120 uM after 48 hrs by luciferase gene assay relative to DMSO-treated control; conditions: Vesicular stomatitis virus
293T [15] = test: Inhibition of compound-pretreated Ebolavirus GP pseudotyped in HIV virions infected in human 293T cells assessed as inhibition of viral-cell entry at 30 uM after 48 hrs by luciferase gene assay relative to DMSO-treated control; conditions: Zaire ebolavirus; procedure, shortened: as §3
HeLa [16] = test: Inhibition of compound-pretreated Ebolavirus GP pseudotyped in HIV virions infected in human HeLa cells assessed as inhibition of viral-cell entry at 30 uM after 48 hrs by luciferase gene assay relative to DMSO-treated control; conditions: Zaire ebolavirus; procedure, shortened: as §3

## COc1ccc(-c2cc(CNC(=O)CNC(=O)OCc3ccccc3)on2)cc1
293T [1]
  Activity: 148%

## COc1ccc(-c2cc(CNC(=O)OCC(C)C)on2)cc1
293T [1]
  Activity: 118%

## COc1ccc(-c2cc(CNC(=O)CBr)on2)cc1
293T [1]
  Activity: 121%

## CCN(CC)CC(=O)NCc1cn(-c2ccccc2[N+](=O)[O-])nn1
293T [1]
  Activity: 66%

## CCN(CC)CC(=O)NCc1cc(-c2ccc(I)cc2)no1
HeLa [2]
  inhibition: inactive
A549
  inhibition: Active
[3]
  IC50: 2.5 µM
293T [4]
  inhibition: Dose-dependent effect
HeLa [5]
  inhibition: Active
293T [1]
  Activity: 6%
293T [6]
  inhibition: Active
293T [7]
  inhibition: inactive
[8]
  IC50: 2.5 µM
HeLa [9]
  inhibition: Dose-dependent effect

## CCCc1cc(CNC(=O)CN(CC)CC)on1
293T [1]
  Activity: 102%

## CCN(CC)CC(=O)NCc1cn(-c2ccc(I)cc2)nn1
HeLa [2]
  inhibition: inactive
A549
  inhibition: > 90%
[3]
  IC50: 5 µM
293T [4]
  inhibition: Dose-dependent effect
HeLa [5]
  inhibition: > 90%
293T [1]
  Activity: 4%
293T [6]
  inhibition: Active
293T [7]
  inhibition: inactive
[8]
  IC50: 5 µM
HeLa [9]
  inhibition: Dose-dependent effect

## CCCCCCCn1cc(CNC(=O)CN(CC)CC)nn1
293T [1]
  Activity: 60%

## O=C(CBr)NCc1cc(-c2ccc(Br)cc2)no1
HEK-293T [10]
  Activity: Toxic

## CCN(CC)CC(=O)NCc1cn(-c2ccc(OC)cc2[N+](=O)[O-])nn1
293T [1]
  Activity: 92%

## CCN(CC)CC(=O)NCc1cc(-c2ccc(Cl)cc2)no1
293T [1]
  Activity: 17%

## CCN(CC)CC(=O)NCc1cn(-c2ccccc2Br)nn1
293T [1]
  Activity: 19%

## CCN(CC)CC(=O)NCc1cc(-c2ccccc2OC)no1
293T [1]
  Activity: 87%

## COc1ccc(-c2cc(CNC(=O)[C@H](CS)NC(C)=O)on2)cc1
HEK-293T [11]
  Activity: Non-toxic
293T [1]
  Activity: 421%
HEK-293T [12]
  Activity: Non-toxic

## CCN(CC)CC(=O)NCc1cc(-c2cccc(OC)c2)no1
HeLa [2]
  inhibition: inactive
[3]
  IC50: 10 µM
293T [4]
  inhibition: Dose-dependent effect
293T [1]
  Activity: 4%
293T [7]
  inhibition: inactive
[8]
  IC50: 10 µM
HeLa [9]
  inhibition: Dose-dependent effect

## CCN(CC)CC(=O)NCc1cn(-c2c(Cl)cc(Cl)cc2Cl)nn1
293T [1]
  Activity: 33%

## COc1ccc(-c2cc(CNC(=O)[C@@H](N)Cc3ccccc3)on2)cc1
293T [1]
  Activity: 106%

## CCN(CC)CC(=O)NCc1cn(-c2ccc(Br)cc2)nn1
293T [1]
  Activity: 18%

## CC(=O)NCc1cc(-c2ccc(Br)cc2)no1
HEK-293T [11]
  Activity: Non-toxic
293T [1]
  Activity: 105%
HEK-293T [12]
  Activity: Non-toxic

## CCN(CC)CC(=O)NCc1cn(-c2c(Br)cc(Br)cc2Br)nn1
HeLa [2]
  inhibition: inactive
[3]
  IC50: 5 µM
293T [4]
  inhibition: Dose-dependent effect
293T [1]
  Activity: 3%
293T [7]
  inhibition: inactive
[8]
  IC50: 5 µM
HeLa [9]
  inhibition: Dose-dependent effect

## O=C1NC2(CCCC2)C(COc2ccccc2)O1 (stereo not given)
293T [13]
  inhibition: Active
HeLa [14]
  inhibition: Active

## COc1ccc(-c2cc(CNC(=O)[C@@H](NC(=O)OCc3ccccc3)C3CCCN3C(=O)OCc3ccccc3)on2)cc1 (stereo not given in full)
293T [1]
  Activity: 254%

## CCC(=O)NCc1cc(-c2ccc(Br)cc2)no1
293T [1]
  Activity: 99%

## CCN(CC)CC(=O)NCc1cc(-c2cccc([N+](=O)[O-])c2)no1
293T [1]
  Activity: 37%

## CCN(CC)CC(=O)NCc1cc(-c2c(F)c(F)c(F)c(F)c2F)no1
293T [1]
  Activity: 52%

## CCN(CC)CC(=O)NCc1cc(-c2ccc(C(F)(F)F)cc2)no1
293T [1]
  Activity: 24%

## COc1ccc(-c2cc(CNC(=O)[C@H](CC(=O)OCc3ccccc3)NC(=O)OC(C)(C)C)on2)cc1
293T [1]
  Activity: 118%

## CCN(CC)CC(=O)NCc1cc(-c2ccc(O)cc2)no1
293T [1]
  Activity: 132%

## COc1ccc(-c2cc(CNC(=O)[C@H](Cc3ccccc3)NC(=O)OC(C)(C)C)on2)cc1
293T [1]
  Activity: 188%

## O=C(NCc1cc(-c2ccc(Br)cc2)no1)c1ccccc1
293T [1]
  Activity: 82%

## CCN(CC)CC(=O)NCc1cc(-c2ccc([N+](=O)[O-])cc2)no1
293T [1]
  Activity: 30%

## CCN(CC)CC(=O)NCc1cc(-c2ccc(OC)cc2)no1
293T [13]
  inhibition: inactive
293T [15]
  inhibition: > 50%
HeLa [14]
  inhibition: inactive
A549
  inhibition: 20%
[3]
  IC50: 30 µM
293T [4]
  inhibition: Dose-dependent effect
HeLa [5]
  inhibition: 20%
293T [1]
  Activity: 56%
293T [6]
  inhibition: 20%
HeLa [16]
  inhibition: > 50%
[8]
  IC50: 30 µM
HeLa [9]
  inhibition: Dose-dependent effect

## CCN(CC)CC(=O)NCc1cc(-c2ccc(C)cc2)no1
HEK-293T [11]
  Activity: Non-toxic
293T [1]
  Activity: 381%
HEK-293T [12]
  Activity: Non-toxic

## CCN(CC)CC(=O)NCc1cc(-c2ccco2)no1
293T [1]
  Activity: 77%

## CC(C)C(=O)NCc1cc(-c2ccc(Br)cc2)no1
293T [1]
  Activity: 116%

## CCN(CC)CC(=O)NCc1cn(-c2cccc(OC)c2)nn1
293T [1]
  Activity: 90%

## CCN(CC)CC(=O)NCc1cn(-c2ccccc2)nn1
293T [1]
  Activity: 46%

## CCN(CC)CC(=O)NCc1cn(Cc2ccccc2)nn1
293T [1]
  Activity: 35%

## CCN(CC)CC(=O)NCc1cn(-c2ccc(OC)cc2)nn1
293T [1]
  Activity: 58%

## CCN(CC)CC(=O)NCc1cc(-c2ccc(Br)cc2)no1
293T [1]
  Activity: 30%

## CCN(CC)CC(=O)NCc1cn(-c2ccc(Cl)cc2)nn1
293T [1]
  Activity: 105%

## CCN(CC)CC(=O)NCc1cc(-c2c(C)cccc2C)no1
293T [1]
  Activity: 59%

## CCN(CC)CC(=O)NCc1cc(-c2ccccc2)no1
293T [1]
  Activity: 181%

## CCN(CC)CC(=O)NCc1cn(-c2cccc(I)c2)nn1
293T [1]
  Activity: 111%

## CCN(CC)CC(=O)NCc1cc(-c2ccc(OC)c(I)c2)no1
293T [1]
  Activity: 4%

## CCN(CC)CC(=O)NCc1cc(-c2ccc(OC)c(OC)c2)no1
293T [1]
  Activity: 160%

## COc1ccc(-c2cc(CNC(=O)[C@@H](NC(=O)OCc3ccccc3)C(C)C)on2)cc1
293T [1]
  Activity: 220%
